Assay results published in ChEMBL document CHEMBL1130122, “Synthesis, biological evaluation, and structure-activity relationships of 3-acylindole-2-carboxylic acids as inhibitors of the cytosolic phospholipase A2” (J Med Chem, 1997).
pIC50: −log10 of the molar value.

Legend:
Bos taurus = organism: Bos taurus; experiment: The cell lytic potency at a compound concentration of 33 uM in bovine platelets was determined; format: functional
Summary of the method: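 Turbidimetric lysis assay in bovine platelets. ETYA, then compound or DMSO solvent, then platelet suspension and CaCl2 at 37 °C. The suspension was diluted with PBS and absorbance read at 800 nm; lysis lowers absorbance. Platelets were stored at +4 °C and used within 36 h of isolation.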

[1] = molecular target: T1, Cytosolic phospholipase A2 (Bos taurus, UniProt A4IFJ5); experiment: Inhibitory activity against cPLA2 (cytosolic Phospholipase A2) by measuring the calcium ionophore A-23,187-induced arachidonic acid release from bovine platelets; format: functional
T1 sequence (A4IFJ5 whole entry): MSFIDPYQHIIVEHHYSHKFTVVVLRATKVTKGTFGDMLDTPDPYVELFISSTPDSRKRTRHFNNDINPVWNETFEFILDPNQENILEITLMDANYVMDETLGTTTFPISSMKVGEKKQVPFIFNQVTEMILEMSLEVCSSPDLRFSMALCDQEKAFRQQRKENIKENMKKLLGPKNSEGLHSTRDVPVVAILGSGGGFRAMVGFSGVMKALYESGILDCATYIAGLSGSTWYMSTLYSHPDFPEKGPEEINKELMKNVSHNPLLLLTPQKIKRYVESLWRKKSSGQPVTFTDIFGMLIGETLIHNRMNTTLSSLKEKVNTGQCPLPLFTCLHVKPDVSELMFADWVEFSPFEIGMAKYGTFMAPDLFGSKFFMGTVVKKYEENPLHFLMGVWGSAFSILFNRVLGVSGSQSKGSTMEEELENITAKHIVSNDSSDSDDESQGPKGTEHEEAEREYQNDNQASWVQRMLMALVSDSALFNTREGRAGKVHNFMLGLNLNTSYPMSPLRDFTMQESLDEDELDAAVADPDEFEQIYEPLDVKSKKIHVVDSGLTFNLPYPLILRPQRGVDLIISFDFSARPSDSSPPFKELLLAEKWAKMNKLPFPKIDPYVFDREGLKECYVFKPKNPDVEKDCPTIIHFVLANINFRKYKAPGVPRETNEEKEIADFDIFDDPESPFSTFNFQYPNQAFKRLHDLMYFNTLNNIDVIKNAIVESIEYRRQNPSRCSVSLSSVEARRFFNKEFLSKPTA
Summary of the method: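 Intact bovine platelets stimulated with calcium ionophore A23187 in the presence of ETYA, which blocks arachidonic acid metabolism. Compound or solvent control was added to ETYA, then platelet suspension and CaCl2 at 37 °C. Released arachidonic acid was measured by HPLC/UV. IC50 was read graphically as the mean of at least two independent experiments. Platelets were stored at +4 °C and used within 36 h of isolation.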

[2] = tested on: Cytosolic phospholipase A2 (Bos taurus); experiment: Inhibitory activity against cPLA2 (cytosolic Phospholipase A2) by measuring the calcium ionophore A-23,187-induced arachidonic acid release from bovine platelets; Not active at highest conc tested 33 uM
[3] = tested on: Cytosolic phospholipase A2 (Bos taurus); experiment: Inhibitory activity against cPLA2 (cytosolic Phospholipase A2) by measuring the calcium ionophore A-23,187-induced arachidonic acid release from bovine platelets at a compound conc of 33 uM

With `CCCCCCCCCCCCOc1cccc(C(=O)c2c(C(=O)O)n(C)c3ccccc23)c1` the Lysis (Bos taurus) was 26% and the pIC50 [1] was 5.15.
Compound `CCCCCCCCCCCCCCCCCC(=O)c1c(CC(=O)O)n(C)c2ccccc12` has a Lysis (Bos taurus) of 0% and a pIC50 [1] of under 4.48.
`CCCCCCCCCCCC(=O)c1c(C(=O)O)n(C)c2ccc(OC)cc12` gave a Lysis (Bos taurus) of 0% and a pIC50 [1] of 5.10.
Compound `CCCCCCCCCCCCOc1ccc(C(=O)c2c(C(=O)O)n(C)c3ccccc23)cc1` has a Lysis (Bos taurus) of 19% and a pIC50 [1] of 5.15.
`CCCCCCCCCCOc1ccccc1CCC(=O)c1c(C(=O)O)n(C)c2ccccc12` showed a Lysis (Bos taurus) of 34% and a pIC50 [1] of 4.47.
`CCCCCCCCCC(=O)c1c(C(=O)O)n(C)c2ccccc12` showed a Lysis (Bos taurus) of 0% and a pIC50 [1] of 4.74.
In the case of `CCCCCCCCCCOc1cccc(CC(=O)c2c(C(=O)O)n(C)c3ccccc23)c1`, the Lysis (Bos taurus) was 21% and the pIC50 [1] was 5.00.
For `CCCCCCCCCCCC(=O)c1c(C(=O)O)n(Cc2cccc(/C=C/C(=O)O)c2)c2ccccc12`, the Lysis (Bos taurus) was 0% and the pIC50 [1] was 5.28.
`CCCCCCCCCCCC(=O)c1c(C(=O)O)n(CCCCCCCC(=O)O)c2ccccc12` showed a Lysis (Bos taurus) of 0% and a pIC50 [1] of 5.80.
For `CCCCCCCCCCCC(=O)c1c(C(=O)O)n(C)c2cc(Cl)ccc12`, the Lysis (Bos taurus) was 26% and the pIC50 [1] was 5.05.
`CCCCCCCCCCCCCCCCCC(=O)c1c(CCC(=O)O)n(C)c2ccccc12` was tested, and the Lysis (Bos taurus) was 0% and the IC50 [2] was “Not Active”.
In the case of `CCCCCCCCCCCC(=O)c1c(C(=O)O)n(CCCCCCCCCCC(=O)O)c2ccccc12`, the Lysis (Bos taurus) was 0% and the pIC50 [1] was 5.85.
For `CCCCCCCCCCCCCCCCCC(=O)c1c(C(=O)OCC)n(C)c2ccccc12`, the Lysis (Bos taurus) was 0% and the IC50 [2] was “Not Active”.
Compound `CCCCCCCCCCCC(=O)c1c(C(=O)O)n(C)c2ccc([N+](=O)[O-])cc12` has a Lysis (Bos taurus) of 10% and a pIC50 [1] of 5.00.
Work on `CCCCCCCCCCOc1cccc(CCC(=O)c2c(C(=O)O)n(C)c3ccccc23)c1` yielded a Lysis (Bos taurus) of 14% and a pIC50 [1] of 4.96.
`CCCCCCCCCCCC(=O)c1c(C(=O)O)n(CCCCCCCCC(=O)O)c2ccccc12` was tested, and the Lysis (Bos taurus) was 0% and the pIC50 [1] was 5.80.
Work on `CCCCCCCCCCCC(=O)c1c(C(=O)O)n(C)c2ccc(Cl)cc12` yielded a Lysis (Bos taurus) of 14% and a pIC50 [1] of 5.10.
In the case of `CCCCCCCCCCCCCCCCCC(=O)c1c(C(=O)O)n(CCCCCC)c2ccccc12`, the Lysis (Bos taurus) was 27% and the pIC50 [1] was 5.05.
With `CCCCCCCCCCCC(=O)c1c(C(=O)O)n(CCCCCC(=O)O)c2ccccc12` the Lysis (Bos taurus) was 0% and the pIC50 [1] was 5.10.
`CCCCCCCCCCCC(=O)c1c(C(=O)O)n(C)c2ccccc12` gave a Lysis (Bos taurus) of 0% and a pIC50 [1] of 5.10.
`CCCCCCCCCCCCCCCCCC(=O)c1c(C(=O)O)[nH]c2ccccc12` was tested, and the Lysis (Bos taurus) was 0% and the IC50 [2] was “Not Active”.
With `CCCCCCCCCCCC(=O)c1c(C(=O)O)n(Cc2cccc(CCC(=O)O)c2)c2ccccc12` the Lysis (Bos taurus) was 0% and the pIC50 [1] was 5.37.
`CCCCCCCCCCCCCCCCCC(=O)c1c(CC(=O)O)[nH]c2ccccc12` was tested, and the Lysis (Bos taurus) was 0% and the IC50 [2] was “Not Active”.
Work on `CCCCCCCCCCCC(=O)c1c(C(=O)O)n(CC(=O)O)c2ccccc12` yielded a Lysis (Bos taurus) of 0%, a pIC50 [1] of under 4.48 and an inhibition [3] of 39%.
In the case of `CCCCC/C=C\C/C=C\C/C=C\C/C=C\CCCC(=O)C(F)(F)F` [ARACHIDONYL TRIFLUOROMETHYLKETONE], the Lysis (Bos taurus) was 31% and the pIC50 [1] was 4.96.
With `CCCCCCCCCCOc1ccc(CCC(=O)c2c(C(=O)O)n(C)c3ccccc23)cc1` the Lysis (Bos taurus) was 0% and the pIC50 [1] was 5.00.
`CCCCCCCCCCCCCCCCCC(=O)c1c(C(=O)O)n(CCCCCCCC(=O)O)c2ccccc12` was tested, and the Lysis (Bos taurus) was 69% and the pIC50 [1] was 5.85.
Compound `CCCCCCCCCCCC(=O)c1c(C(=O)O)n(CCOc2cccc(C(=O)O)c2)c2ccccc12` has a Lysis (Bos taurus) of 0% and a pIC50 [1] of 5.72.
Work on `CCCCCCCCCCCCCCCCNC(=O)C1CCCN1` (configuration not stated) yielded a Lysis (Bos taurus) of 0% and a pIC50 [1] of 4.89.
Work on `CCCCCCCCCCOc1ccccc1CC(=O)c1c(C(=O)O)n(C)c2ccccc12` yielded a Lysis (Bos taurus) of 37% and a pIC50 [1] of 5.15.
`CCCCCCCCCCCCCCCCCC(=O)c1c(C(=O)O)n(CCCCCCCC)c2ccccc12` gave a Lysis (Bos taurus) of 0%.
`CCCCCCCCCCCC(=O)c1c(C(=O)O)n(CCOc2ccc(CC(=O)O)cc2)c2ccccc12` showed a Lysis (Bos taurus) of 0%.
With `CCCCCCCCCCCCCCCCCC(=O)c1c(C(=O)O)n(CCCCCCCCCCCC)c2ccccc12` the Lysis (Bos taurus) was 0%.
`CCCCCCCCCCCC(=O)c1c(C(=O)O)n(CCOc2ccc(C(=O)O)cc2)c2ccccc12` gave a Lysis (Bos taurus) of 0% and a pIC50 [1] of 6.30.
`CCCCCCCCCCCC(=O)c1c(C(=O)O)n(C)c2cccc(Cl)c12` gave a Lysis (Bos taurus) of 50% and a pIC50 [1] of 5.05.
Compound `CCCCCCCCCCCCOc1ccccc1C(=O)c1c(C(=O)O)n(C)c2ccccc12` has a Lysis (Bos taurus) of 60%.
With `CCCCCCCCCCCCCCCCCC(=O)c1c(CCC(=O)O)[nH]c2ccccc12` the Lysis (Bos taurus) was 0% and the IC50 [2] was “Not Active”.
`CCCCCCCCCCCC(=O)c1c(C(=O)O)n(C)c2ccc(F)cc12` showed a Lysis (Bos taurus) of 0% and a pIC50 [1] of 4.96.
`CCCCCCCCCCCCCCCCCC(=O)c1c(C(=O)O)n(C)c2ccccc12` gave a Lysis (Bos taurus) of 0% and a pIC50 [1] of 5.10.
With `CCCCCCCCCCOc1ccc(CC(=O)c2c(C(=O)O)n(C)c3ccccc23)cc1` the Lysis (Bos taurus) was 38% and the pIC50 [1] was 5.15.
Compound `CCCCCCCCCCCC(=O)c1c(C(=O)O)n(Cc2ccc(CCC(=O)O)cc2)c2ccccc12` has a Lysis (Bos taurus) of 0% and a pIC50 [1] of 5.40.
`CCCCCCCCCCCC(=O)c1c(C(=O)O)n(CCCCCCC(=O)O)c2ccccc12` showed a Lysis (Bos taurus) of 0% and a pIC50 [1] of 5.52.
`CCCCCCCCCCCCCC(=O)c1c(C(=O)O)n(C)c2ccccc12` was tested, and the Lysis (Bos taurus) was 0% and the pIC50 [1] was 5.10.
With `CCCCCCCCCCCCCCCCCCc1c(C(=O)O)n(C)c2ccccc12` the Lysis (Bos taurus) was 0% and the IC50 [2] was “Not Active”.
For `CCCCCCCCCCCC(=O)c1c(C(=O)O)n(C)c2ccc(O)cc12`, the Lysis (Bos taurus) was 0% and the pIC50 [1] was 5.00.
`CCCCCCCC(=O)c1c(C(=O)O)n(C)c2ccccc12` gave a Lysis (Bos taurus) of 0%, a pIC50 [1] of under 4.48 and an inhibition [3] of 30%.
`CCCCCCCCCCCC(=O)c1c(C(=O)O)n(CCOc2cccc(CC(=O)O)c2)c2ccccc12` was tested, and the Lysis (Bos taurus) was 0%.
`CCCCCCCCCCCC(=O)c1c(C)c(C)n(C)c1C(=O)O` showed a Lysis (Bos taurus) of 0% and a pIC50 [1] of 4.96.
With `CCCCCCCCCCCC(=O)c1c(C(=O)O)n(Cc2ccc(/C=C/C(=O)O)cc2)c2ccccc12` the Lysis (Bos taurus) was 0% and the pIC50 [1] was 5.39.
For `CCCCCCCCCCCCCCCCCC(=O)c1c(C(=O)O)n(CCCCCCC)c2ccccc12`, the Lysis (Bos taurus) was 16% and the pIC50 [1] was under 5.00.
